Measured values from different studies.
Cell line: CAKI-1
Effect on: cell growth or viability

COc1cc(Nc2nccc(-c3cnn4nc(OC)ccc34)n2)cc(C(F)(F)F)c1  IC50 (ATP luminescence): 310 nM
COc1ccc(-c2ccc(-c3ccc(C(=N)N)nc3)s2)cc1Cl  GI50: 1740 nM
CC(C)C[C@H](NC(=O)[C@H](Cc1ccccc1)NC(=O)c1cnccn1)B(O)O  IC50 (ATP luminescence): 10 nM
COc1ccc(-c2ccc(-c3ccc(C(=N)N)nc3)s2)cc1  GI50: 1640 nM
S=C([S][Au-][P+](CCCCCC[P+]([Au-][S]C(=S)n1cccn1)(c1ccccc1)c1ccccc1)(c1ccccc1)c1ccccc1)n1cccn1  GI50: 7150 nM
COc1ccc(C(=O)/C=C/c2cc3c(cc2Br)OCO3)cc1S(N)(=O)=O  GI50 (SRB; 48 h): 4600 nM
O=C1Nc2ccccc2C1=NNc1nnc2n1N=C(c1ccccc1)CS2  inhibition (SRB; 10 µM): 21%
[Cl-].[Cl-].[Ti+4].c1cc[cH-]c1.c1cc[cH-]c1  IC50 (XTT; 24 h): > 200000 nM
Cc1cc(C)n(C(=S)[S][Au][PH](CCCCCC[PH]([Au][S]C(=S)n2nc(C)cc2C)(c2ccccc2)c2ccccc2)(c2ccccc2)c2ccccc2)n1  GI50: 2160 nM
COc1ccc(C(=O)/C=C/c2cccc(Cl)c2Cl)cc1S(N)(=O)=O  inhibition (SRB; 10 µM): 106%
CC(=O)OC[C@H]1O[C@@H]([S-])[C@H](OC(C)=O)[C@@H](OC(C)=O)[C@@H]1OC(C)=O.CCP(CC)CC.[Au+]  IC50 (resazurin): 2290 nM
